Reference: ChEMBL document CHEMBL1250465, “A new metabotropic glutamate receptor agonist with in vivo anti-allodynic activity” (Bioorg Med Chem, 2010)
Active and inactive are the calls of the source.

Experiments:
Rattus norvegicus [1] = test: Antiallodynic activity against von Frey hair mechanically stimulated neuropathic pain in Sprague-Dawley rat assessed as increase of response threshold at 500 nmol dosed intrathecally after 1 hr; assay type: functional, organism-based
How it was run: (§1)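 Male Sprague-Dawley rats with chronic constriction injury of the left sciatic nerve, dosed 16 days after surgery. Intrathecal dosing under isoflurane, with vehicle as control. Blinded von Frey testing of both hind paws before dosing and at 1, 3 and 24 h. 50% withdrawal threshold in g from a Gaussian integral psychometric fit by maximum likelihood; n = 6.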

Rattus norvegicus [2] = test: Antiallodynic activity against von Frey hair mechanically stimulated neuropathic pain in Sprague-Dawley rat assessed as increase of response threshold at 500 nmol dosed intrathecally after 3 hrs relative to control; assay type: functional; how it was run: as §1
Rattus norvegicus [3] = test: Antiallodynic activity against von Frey hair mechanically stimulated neuropathic pain in Sprague-Dawley rat assessed as increase of response threshold at 50 nmol dosed intrathecally after 24 hrs relative to control; assay type: functional; conditions: in the assay text read “after 3 hrs” for “after 24 hrs”; how it was run: as §1
[4] = Displacement of [3H]AMPA from AMPA receptor in Sprague-Dawley rat brain synaptic membranes after 30 mins; assay type: cell membranes, Membrane
How it was run: (§2)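 Adult male Sprague-Dawley rat cortex synaptic membranes, washed four times in ice-cold pH 7.4 buffer at about 0.4–0.5 mg protein/mL. AMPA: 5 nM [3H]AMPA in 30 mM Tris-HCl/2.5 mM CaCl2 with 100 mM KSCN. Kainate: 5 nM [3H]KAIN in 50 mM Tris-HCl. NMDA: 2 nM [3H]CGP39653 in 50 mM Tris-HCl/2.5 mM CaCl2. Nonspecific binding set with 1 mM (S)-Glu.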

Rattus norvegicus [5] = test: Antiallodynic activity against von Frey hair mechanically stimulated neuropathic pain in intrathecally dosed Sprague-Dawley rat assessed as increase of response threshold after 3 hrs; assay type: functional, organism-based; how it was run: as §1
[6] = Displacement of [3H]KAIN from kainate receptor in Sprague-Dawley rat brain synaptic membranes after 60 mins; assay type: cell membranes, Membrane; how it was run: as §2
Glutamate NMDA receptor = test: Displacement of [3H]CGP39653 from NMDA receptor in Sprague-Dawley rat brain synaptic membranes after 60 mins; assay type: cell membranes, Membrane; how it was run: as §2
[7] = biological target: T1, Metabotropic glutamate receptor 2 (Homo sapiens, UniProt Q14416); test: Agonist activity at mGlu2 receptor expressed in CHO cells assessed as inhibition of forskolin-induced increase of cAMP level; assay type: functional, cell-based
T1 sequence (Q14416 whole entry): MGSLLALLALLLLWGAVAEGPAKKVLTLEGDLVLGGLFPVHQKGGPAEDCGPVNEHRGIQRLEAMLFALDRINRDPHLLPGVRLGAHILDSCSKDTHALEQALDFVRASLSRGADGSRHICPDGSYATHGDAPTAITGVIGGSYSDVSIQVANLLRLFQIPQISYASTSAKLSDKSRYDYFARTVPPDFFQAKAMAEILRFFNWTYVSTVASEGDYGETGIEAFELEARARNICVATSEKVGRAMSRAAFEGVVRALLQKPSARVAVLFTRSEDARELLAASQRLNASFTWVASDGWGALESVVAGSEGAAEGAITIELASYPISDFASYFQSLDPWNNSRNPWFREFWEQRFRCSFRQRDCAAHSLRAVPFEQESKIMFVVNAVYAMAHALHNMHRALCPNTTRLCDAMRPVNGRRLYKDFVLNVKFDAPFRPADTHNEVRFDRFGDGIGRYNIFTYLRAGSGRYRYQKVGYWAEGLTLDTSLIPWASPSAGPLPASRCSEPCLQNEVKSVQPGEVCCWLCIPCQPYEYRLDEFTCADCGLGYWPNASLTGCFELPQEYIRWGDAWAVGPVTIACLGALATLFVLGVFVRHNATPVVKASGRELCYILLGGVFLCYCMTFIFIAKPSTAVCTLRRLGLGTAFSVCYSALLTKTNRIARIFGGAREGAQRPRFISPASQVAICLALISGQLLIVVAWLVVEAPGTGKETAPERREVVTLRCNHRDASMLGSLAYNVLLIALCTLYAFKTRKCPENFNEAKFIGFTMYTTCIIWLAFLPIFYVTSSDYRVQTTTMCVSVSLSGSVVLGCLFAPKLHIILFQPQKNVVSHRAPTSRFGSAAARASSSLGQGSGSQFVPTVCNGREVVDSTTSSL
How it was run: (§3)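 CHO cells grown in DMEM GlutaMAX-I, 10% dialyzed FBS, 2.5 g/L L-proline, seeded 26,000/well 24 h before. After a 20 min, 37 °C preincubation in DPBS with 1 mM CaCl2, 1 mM MgCl2, 1 mM IBMX, compound plus 25 µM forskolin was given for 10 min at 37 °C. Stopped with ice-cold sodium acetate pH 6.2, 0.1% Triton X-100, 0.1 mM IBMX; cAMP by radioimmunoassay.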

Rattus norvegicus [8] = test: Antiallodynic activity against von Frey hair mechanically stimulated neuropathic pain in Sprague-Dawley rat assessed as increase of response threshold at 250 nmol dosed intrathecally after 24 hrs relative to control; assay type: functional; conditions: in the assay text read “after 3 hrs” for “after 24 hrs”; how it was run: as §1
Rattus norvegicus [9] = test: Antiallodynic activity against von Frey hair mechanically stimulated neuropathic pain in Sprague-Dawley rat assessed as increase of response threshold at 500 nmol dosed intrathecally after 24 hrs; assay type: functional, organism-based; how it was run: as §1
[10] = biological target: Metabotropic glutamate receptor 1 (Homo sapiens, UniProt Q13255); test: Agonist activity at mGlu1 receptor expressed in CHO cells assessed as myo-[2-3H]Inositol turnover by scintillation counting; assay type: functional, cell-based
Metabotropic glutamate receptor 1, sequence (Q13255 whole entry): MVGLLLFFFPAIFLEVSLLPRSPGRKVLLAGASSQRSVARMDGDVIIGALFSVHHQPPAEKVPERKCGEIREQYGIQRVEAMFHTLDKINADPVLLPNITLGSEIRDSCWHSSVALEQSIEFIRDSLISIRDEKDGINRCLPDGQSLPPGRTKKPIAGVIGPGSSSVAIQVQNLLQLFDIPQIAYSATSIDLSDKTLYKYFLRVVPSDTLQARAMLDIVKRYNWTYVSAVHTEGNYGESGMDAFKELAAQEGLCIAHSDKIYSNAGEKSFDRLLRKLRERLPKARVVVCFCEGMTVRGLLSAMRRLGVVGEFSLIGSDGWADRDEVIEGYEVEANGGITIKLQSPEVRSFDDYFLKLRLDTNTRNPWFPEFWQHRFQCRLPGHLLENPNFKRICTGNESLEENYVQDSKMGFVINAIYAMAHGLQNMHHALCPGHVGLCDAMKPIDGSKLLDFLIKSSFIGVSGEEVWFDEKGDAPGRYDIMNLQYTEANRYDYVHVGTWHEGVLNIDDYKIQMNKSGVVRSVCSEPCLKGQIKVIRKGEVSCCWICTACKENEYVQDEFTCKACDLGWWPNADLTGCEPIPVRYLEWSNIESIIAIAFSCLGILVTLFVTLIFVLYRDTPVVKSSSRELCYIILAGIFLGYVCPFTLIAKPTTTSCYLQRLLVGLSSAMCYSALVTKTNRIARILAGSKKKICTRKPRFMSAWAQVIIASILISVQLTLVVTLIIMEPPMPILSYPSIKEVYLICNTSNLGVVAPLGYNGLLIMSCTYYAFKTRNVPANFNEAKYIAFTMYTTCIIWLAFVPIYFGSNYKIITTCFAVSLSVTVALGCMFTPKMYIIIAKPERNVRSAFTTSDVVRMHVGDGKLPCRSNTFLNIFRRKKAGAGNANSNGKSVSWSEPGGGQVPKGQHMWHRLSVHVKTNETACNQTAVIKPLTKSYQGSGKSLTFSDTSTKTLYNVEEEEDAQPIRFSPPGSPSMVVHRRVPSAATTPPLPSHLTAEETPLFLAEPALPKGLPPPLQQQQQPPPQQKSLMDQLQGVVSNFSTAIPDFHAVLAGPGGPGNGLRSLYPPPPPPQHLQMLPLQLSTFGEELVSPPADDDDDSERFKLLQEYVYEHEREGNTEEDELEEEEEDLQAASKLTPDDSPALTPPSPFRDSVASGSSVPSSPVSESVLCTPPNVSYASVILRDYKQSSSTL
How it was run: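 CHO cells stably expressing receptor, washed with DPBS, preincubated 30 min at 37 °C in HBSS with 20 mM HEPES, 1 mM CaCl2, 1 mM MgCl2, 0.85 mg/mL LiCl, pH 7.4; compound added for 30 min at 37 °C. Stopped with ice-cold 10 mM formic acid, 30 min at 4 °C. [3H]IP measured with yttrium silicate SPA beads; counts per minute read.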

[11] = biological target: Metabotropic glutamate receptor 4 (Homo sapiens, UniProt Q14833); test: Agonist activity at mGlu4 receptor expressed in CHO cells assessed as inhibition of forskolin-induced increase of cAMP level; assay type: functional, cell-based; how it was run: as §3
Metabotropic glutamate receptor 4, sequence (Q14833 whole entry): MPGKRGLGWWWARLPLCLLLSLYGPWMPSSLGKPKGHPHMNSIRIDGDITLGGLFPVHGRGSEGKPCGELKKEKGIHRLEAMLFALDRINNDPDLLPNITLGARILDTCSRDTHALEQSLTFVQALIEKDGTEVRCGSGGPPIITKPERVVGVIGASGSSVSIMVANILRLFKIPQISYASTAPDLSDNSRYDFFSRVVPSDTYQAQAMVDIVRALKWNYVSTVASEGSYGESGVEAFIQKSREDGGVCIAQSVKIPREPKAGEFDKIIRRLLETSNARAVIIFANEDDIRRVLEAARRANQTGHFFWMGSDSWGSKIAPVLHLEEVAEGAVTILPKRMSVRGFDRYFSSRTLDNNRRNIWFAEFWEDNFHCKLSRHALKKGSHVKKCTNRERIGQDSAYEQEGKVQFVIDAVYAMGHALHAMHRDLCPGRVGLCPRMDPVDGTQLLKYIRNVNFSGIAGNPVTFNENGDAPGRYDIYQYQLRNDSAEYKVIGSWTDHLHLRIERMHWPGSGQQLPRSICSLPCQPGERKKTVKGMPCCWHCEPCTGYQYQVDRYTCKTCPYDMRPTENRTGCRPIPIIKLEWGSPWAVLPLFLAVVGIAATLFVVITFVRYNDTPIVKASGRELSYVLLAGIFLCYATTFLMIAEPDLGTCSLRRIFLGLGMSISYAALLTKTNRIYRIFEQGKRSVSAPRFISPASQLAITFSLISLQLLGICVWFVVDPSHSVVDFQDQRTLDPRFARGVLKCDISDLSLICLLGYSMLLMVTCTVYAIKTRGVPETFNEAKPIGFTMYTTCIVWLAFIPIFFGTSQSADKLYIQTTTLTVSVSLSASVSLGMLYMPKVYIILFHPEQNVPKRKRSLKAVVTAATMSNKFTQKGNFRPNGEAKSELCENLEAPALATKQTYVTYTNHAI

[12] = biological target: T1, Metabotropic glutamate receptor 2; test: Antagonist activity at mGlu2 receptor expressed in CHO cells assessed as increase of cAMP level; assay type: functional, cell-based

SMILES	Activity (Rattus norvegicus [1])	Activity (Rattus norvegicus [2]) [g]	Activity (Rattus norvegicus [3]) [g]	IC50 [4] [µM]	Activity (Rattus norvegicus [5])	IC50 [6] [µM]	IC50 (Glutamate NMDA receptor) [µM]	EC50 [7] [µM]	Activity (Rattus norvegicus [8]) [g]	Activity (Rattus norvegicus [9])	EC50 [10] [µM]	EC50 [11] [µM]	IC50 [12] [µM]
N[C@H](C(=O)O)[C@@H]1[C@@H](C(=O)O)[C@@H]1C1CC1 (racemic)	Active	10	5	> 100	Dose-dependent effect	> 100	> 100	0.05	7.5	inactive	> 100	> 100	–
C[C@H]1[C@H](C(=O)O)[C@H]1[C@H](N)C(=O)O (racemic)	–	–	–	–	–	–	–	0.01	–	–	> 100	> 100	–
N[C@H](C(=O)O)[C@@H]1[C@@H](C(=O)O)[C@@H]1C1CCCCC1 (racemic)	–	–	–	> 100	–	> 100	> 100	–	–	–	> 100	> 100	62
